For 1 molecule, GI50 and CC50 results are on record in ChEMBL document CHEMBL3352597, “Heck products of parthenolide and melampomagnolide-B as anticancer modulators that modify cell cycle progression” (Eur J Med Chem, 2014).

Common to all, as to type: functional
One assay has as its system A498. The assay is described as follows: Anticancer activity against human A498 cells. In a few lines: (§1)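 NCI 60 human cancer cell line panel, multiple-dose testing at five concentrations (10^-4, 10^-5, 10^-6, 10^-7 and 10^-8 M). Dose-response curves plot cytotoxic effect against log10 of drug concentration for each cell line. GI50 is the molar concentration giving 50% growth inhibition; LC50 is the concentration killing 50% of cells.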

The subject of another assay is CCRF-CEM. The assay is described as follows: Anticancer activity against human CCRF-CEM cells. In short, it runs like this:
as §1

The nature of assay [1]: Anticancer activity against human OVCAR4 cells. In short, it runs like this:
as §1

Assay [2] in a line: Anticancer activity against human OVCAR3 cells. In short, it runs like this:
as §1

Another assay has as its system T47D. The assay is described as follows: Anticancer activity against human T47D cells. In short, it runs like this: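 NCI 60 human tumour cell line screen. A single-concentration pre-screen was run at 10^-5 M. Compounds selected from it were then tested at five concentrations, 10^-4 to 10^-8 M. Dose-response curves plotted cytotoxic effect against log10 of the drug concentration for each cell line. GI50 is the molar concentration giving 50% growth inhibition, and LC50 the concentration killing 50% of cells.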

A short description of assay [3]: Anticancer activity against human LOXIMVI cells. Particulars: LOX IMVI. In a few lines:
as §1

[4] abbreviates: read-out: LC50 (the source's name).

As for `C/C1=C\CC[C@@]2(C)O[C@@H]2[C@H]2OC(=O)/C(=C/c3ccsc3)[C@@H]2CC1`, the GI50 is 17.5 µM in the assay with A498; 19.1 µM in the assay on CCRF-CEM; 24.3 µM in assay [1] (OVCAR-4); 20.5 µM in assay [2] (OVCAR-3); 29.5 µM in the assay on T47D; 18 µM in assay [3]. In addition, the CC50 with A498 (setting [4]) is over 100 µM; in the assay with CCRF-CEM (setting [4]), over 100 µM; in assay [1] (OVCAR-4, read-out: LC50 (the source's name)), over 100 µM; in assay [2] (OVCAR-3, read-out: LC50 (the source's name)), over 100 µM; in the assay with T47D (setting [4]), over 100 µM; in assay [3] (setting [4]) it was 71.2 µM.

Broadly, the GI50 is the concentration at which growth is held to half of that of the control. A lower GI50 goes with more potent growth inhibition.
